PMC7583637 (Bioconjugate Chemistry, 2020)
Where a SMILES comes first, the peptide text is derived from it. [ ]: non-standard residue; d: D form. Dip = N[C@H](C(=O)O)C(c1ccccc1)c1ccccc1; Chg = N[C@H](C(=O)O)C1CCCCC1; NMeA = CN[C@@H](C)C(=O)O

Assays:
XIAP L-Bir2-Bir3 = XIAP L-Bir2-Bir3 (Homo sapiens, UniProt P98170); assay: Competitive fluorescence polarization binding assay with Smac-1F probe
c-FLIP mRNA = assay: RT-qPCR of c-FLIP mRNA expression; type: cell-based, human; conditions: 300 nM, Lipofectamine LTX, 24 h; for Reduction of c-FLIP mRNA levels: A549, relative to reference genes, ΔΔCq, n = 3; for Effect on c-FLIP mRNA levels: A549
A549 cells [1] = assay: AlamarBlue viability assay after lipofection of SMC-PSO conjugates; type: cell-based, human; conditions: 100 nM, Lipofectamine LTX, 48 h, no TRAIL; for Loss of viability: relative to medium control
Summary of the method: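 A549 cells in DMEM with 10% FCS and 4 mM glutamine (37 °C, 5% CO2) were seeded at 5 × 10³ cells/well and grown 24 h to ~70% confluency. Conjugate in OptiMEM was complexed with PLUS Reagent, then Lipofectamine LTX (20 min, RT), and added at 100 nM final in antibiotic-free medium. After 48 h, cells were PBS-washed and given alamarBlue (1:10 in PBS) for 2 h at 37 °C. Fluorescence was read at 531/590 nm relative to medium control.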

c-FLIP = conditions: 2′-MOE-RNA/DNA gapmer PSOs; cited from earlier work
A549 cells [2] = conditions: read-out: IC50, toxicity to A549 cells; cited from earlier work
A549 cells [3] = assay: AlamarBlue viability assay, PNA-CPP and SMC-PNA-CPP conjugates or chloroquine; type: cell-based, human; conditions: control experiments, Figure S7A
Caspase 3 and 7 activity = assay: Caspase 3/7 assay; type: cell-based, human; conditions: 200 nM conjugate, 2 ng/mL SuperKillerTRAIL, 24 h, DEVD-AFC
Summary of the method: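 A549 cells were seeded in 6-well plates 24 h ahead and lipofected to a final 200 nM with 2 ng/mL SuperKillerTRAIL. After 24 h, cells were harvested and lysed (HEPES/NaCl/EDTA/1% Triton X-100, pH 7.5; 20 min on ice with sonication), and protein was measured by BCA. 35 μg protein was mixed with 2× buffer (HEPES, 20 mM DTT, 20% glycerol, pH 7.5) containing 50 μM DEVD-AFC, 2 h at 37 °C in the dark. […] versus medium-treated control; SD shown.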

Chain of XIAP L-Bir2-Bir3 (P98170 120-356): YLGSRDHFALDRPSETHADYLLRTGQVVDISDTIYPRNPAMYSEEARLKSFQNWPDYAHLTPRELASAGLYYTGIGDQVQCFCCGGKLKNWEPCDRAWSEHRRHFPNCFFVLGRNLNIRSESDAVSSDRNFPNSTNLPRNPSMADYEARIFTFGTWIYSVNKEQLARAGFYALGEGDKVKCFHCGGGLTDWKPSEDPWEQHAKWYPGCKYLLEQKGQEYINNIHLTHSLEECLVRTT

## CN[C@@H](C)C(=O)N[C@H](C(=O)N1CCC[C@H]1C(=O)N[C@H](C(=O)NCC(N)=O)C(c1ccccc1)c1ccccc1)C1CCCCC1 [SMC, H-MeAla-Chg-Pro-Dip-Gly-NH2] (H-[NMeA][Chg]P[Dip]G-NH2)
XIAP L-Bir2-Bir3
  IC50: 4.6 µM

## AcS-Chg-Pro-Dip-Gly-Gly-Lys(N3-DBCO-ACTTGTCCCTGCTCCTTGAA)-Dap(AcS-Chg-Pro-Dip)-NH2 [(AcSMC)2-PSO1]
c-FLIP mRNA
  Reduction of c-FLIP mRNA levels: around 40%

## 5'-ACTTGTCCCTGCTCCTTGAA-3' (full phosphorothioate, further chemistry not given here) [ISIS 23296, reference compound]
A549 cells [1]
  Loss of viability: ca. 30%
c-FLIP
  Knockdown reported in original publication: 70%
c-FLIP mRNA
  Reduction of c-FLIP mRNA levels: up to 50%

## Ac-Gly-Lys(N3-DBCO-AGTTCTCTCTGCCCCTAGAT)-Dap(AcS-Chg-Pro-Dip)-NH2 [AcSMC-scrPSO1]
A549 cells [1]
  Effect on viability: some decrease in viability

## AcS-Chg-Pro-Dip-Gly-Gly-Lys(N3-DBCO-AGTTCTCTCTGCCCCTAGAT)-Dap(AcS-Chg-Pro-Dip)-NH2 [(AcSMC)2-scrPSO1]
c-FLIP mRNA
  Effect on c-FLIP mRNA levels: upregulation of c-FLICE did not occur

## Penetratin
A549 cells [2]
  IC50: 60.8 µM

## 5'-AGTTCTCTCTGCCCCTAGAT-3' (phosphorothioate, further chemistry not given here) [unconjugated, scrambled PSO, reference compound]
A549 cells [1]
  Effect on viability: some decrease in viability
c-FLIP mRNA
  Effect on c-FLIP mRNA levels: significant upregulation of c-FLIP levels

## Transportan
A549 cells [2]
  IC50: 2.5 µM

## MeA-Chg-Pro-Dip-Gly-Gly-Lys(N3-DBCO-AGTTCTCTCTGCCCCTAGAT)-Dap(MeA-Chg-Pro-Dip)-NH2 [(SMC)2-scrPSO1]
c-FLIP mRNA
  Effect on c-FLIP mRNA levels: upregulation of c-FLICE did not occur

## octaarginine
A549 cells [2]
  IC50: > 1000 µM

## Ac-Gly-Lys(N3-DBCO-ACTTGTCCCTGCTCCTTGAA)-Dap(MeA-Chg-Pro-Dip)-NH2 [SMC-PSO1]
A549 cells [1]
  Loss of viability: 40%

## Ac-Gly-Lys(N3-DBCO-AGTTCTCTCTGCCCCTAGAT)-Dap(MeA-Chg-Pro-Dip)-NH2 [SMC-scrPSO1]
A549 cells [1]
  Loss of viability: ca. 30%

## CCN(CC)CCCC(C)Nc1ccnc2cc(Cl)ccc12 (centres unmarked) [chloroquine]
A549 cells [3]
  Concentration up to which viability of A549 cells is not affected: up to 200 μM

## MeA-Chg-Pro-Dip-Gly-Gly-Lys(N3-DBCO-ACTTGTCCCTGCTCCTTGAA)-Dap(MeA-Chg-Pro-Dip)-NH2 [(SMC)2-PSO1]
Caspase 3 and 7 activity
  Increase of caspase 3/7 activity over background: ~40 fold
A549 cells [1]
  Loss of viability: 50–60%
c-FLIP mRNA
  Reduction of c-FLIP mRNA levels: around 40%

## Ac-Gly-Lys(N3-DBCO-ACTTGTCCCTGCTCCTTGAA)-Dap(AcS-Chg-Pro-Dip)-NH2 [AcSMC-PSO1]
A549 cells [1]
  Loss of viability: ca. 30%
